Assay results as given in article PMC3428429 (Biochimica et biophysica acta, 2012).

Legend:
[1] = Two step assay, step one: terbium/DPA leakage from vesicles
[2] = Incremental leakage assay
[3] = Serial dilution leakage assay; details: independent of total P:L (0.05 to 0.001)
How it was run: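 Terbium-loaded LUVs (100 nm extruded; 50 mM TbCl₃, 100 mM sodium citrate, 10 mM TES pH 7.2 inside), external Tb removed by gel filtration. Outside buffer is 300 mM NaCl, 10 mM TES pH 7.2 with 50 μM DPA. Test compound runs 0.078–1.25 μM at six fixed total P:L ratios in 96-well plates. Triton X-100 wells with matched lipid give 100% leakage. Repeated with BSA to block well adsorption.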

[4] = Two step assay, step two: dithionite quenching of NBD lipids; details: 1 μM peptide, at least 8 h

For “Ac-UPUAUAQUVUGLUPVUUQQF-OH [alamethicin]”, the “lowest P:L ratio with measurable pore-forming activity” value ([1]; 1:10000 or 10 peptides per vesicle, supplemental Figure S1) was no more than 0.0001, the “leakage in multiple lipid additions, PEG-lipid vesicles” value ([2]; vesicles containing 5 mol % PEG2000-headgroup conjugated lipids, supplemental Figure S5A) was “near complete leakage in multiple lipid additions” and the “lipid exchange between vesicles along with peptide” value ([2]; vesicles doped with fluorescent lipids, supplemental Figure S5B) was “no lipid exchange between vesicles”. For the same substance, the “peptide concentration at which all leakage curves reach 100% leakage” value [3] was no more than 500 nM.
In the case of “ALWKTMLKKLGTMALHAGKAALGAAADTISQGTQ [dermaseptin S1]”, the “terbium leakage” value ([1]; P:L=0.02 (1:50), only in PG-containing vesicles, 1 μM peptide, at least 8 h) is reported as “high leakage”, the “access to the vesicle interior at equilibrium” value ([4]; P:L = 0.005 (1:200)) is reported as “no access to the vesicle interior at equilibrium” and the “access to NBD lipids at equilibrium” value ([4]; P:L=0.02 (1:50), only in PG-containing vesicles) is reported as “high access to NBD lipids”.
